Calls of active or inactive are those of the source. The calls are words filed in the database; no cut-off is given here.

The source of these data is ChEMBL document CHEMBL1165849, “New structures and bioactivity properties of jasplakinolide (jaspamide) analogues from marine sponges” (2010).

The test system of test [1] is HeLa. The test is described as follows: Cytotoxicity against human HeLa cells at 80 nM after 34 hrs by microfilament disruption assay. Format: functional, cell-based.
Test [2] deals with HCT-116. The experiment in a line: Growth inhibition of human HCT116 cells by sulforhodamine B assay. The class given is functional. Background: The SRB assay estimates cell density from bound dye.
Test [3] deals with MCF7. The test is described as follows: Growth inhibition of human MCF7 cells by sulforhodamine B assay. The class given is functional.
Test [4] has as its system HOP-62. The test is described as follows: Growth inhibition of human HOP62 cells by sulforhodamine B assay. Format: functional. The method, boiled down:
(§1)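 Tested by NCI in the NCI-DTP 60 cell line panel screen; GI50 was derived, with TGI and LC50 from the same data.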

Test [5] deals with HCT-15. The test is described as follows: Growth inhibition of human HCT15 cells by sulforhodamine B assay. Format: functional. The gist of the method:
as §1

Test [6] relates to SF-539. The test is described as follows: Growth inhibition of human SF539 cells by sulforhodamine B assay. Format: functional. The gist of the method: as §1
Test [7] concerns M14. The test is described as follows: Growth inhibition of human M14 cells by sulforhodamine B assay. The class given is functional. The gist of the method: as §1
The test system of test [8] is OVCAR-3. The experiment in a line: Growth inhibition of human OVCAR-3 cells by sulforhodamine B assay. The class given is functional. The gist of the method:
as §1

Test [9] relates to 786-0. The test is described as follows: Growth inhibition of human 786-0 cells by sulforhodamine B assay. Format: functional. The gist of the method: as §1
Test [10] in a line: Growth inhibition of human […] cells by sulforhodamine B assay. Format: functional. The method, boiled down:
as §1

The term GI50 denotes the concentration that inhibits growth by half. A high value points to less potent growth inhibition. As to `C/C1=C\[C@H](C)C[C@H](C)OC(=O)C[C@H](c2ccc(O)cc2)NC(=O)[C@@H](C[C@@]2(O)C(=O)Nc3ccccc32)N(C)C(=O)C(C)NC(=O)[C@@H](C)C1` (stereo partly specified), the result in test [1] was inactive. Moreover, the 50% growth inhibitory concentration (GI50) in test [2] (Homo sapiens, HCT-116) is over 10000 nM; in [3] (Homo sapiens, MCF7) it was over 10000 nM.
For `C/C1=C\[C@H](C)C[C@H](C)OC(=O)C[C@H](c2ccc(O)cc2)NC(=O)[C@@H](Cc2c(Br)[nH]c3ccccc23)N(C)C(=O)[C@H](C)NC(=O)CC1`, the outcome in test [1] was Active.
Same read-out and setting: the entry for `C/C1=C\[C@H](C)C[C@H](C)OC(=O)C[C@H](c2ccc(O)cc2)NC(=O)[C@@H](Cc2ncnc3ccccc23)N(C)C(=O)C(C)NC(=O)[C@@H](C)C1` (stereo partly specified) is “inactive”.
Turning to `C=C1C[C@H](C)C(=O)N[C@@H](C)C(=O)N(C)[C@H](CC2(OC)OC(=O)Nc3ccccc32)C(=O)N[C@@H](c2ccc(O)cc2)CC(=O)O[C@@H](C)C[C@@H](C)C1=O` (stereo partly specified), the outcome in [1] was inactive.
Same read-out and setting: the result for `C=C1C[C@H](C)C(=O)N[C@@H](C)C(=O)N(C)[C@H](Cc2c(Br)[nH]c3ccccc23)C(=O)N[C@@H](c2ccc(O)cc2)CC(=O)O[C@@H](C)C[C@@H](C)[C@@H]1O` reads “inactive”; that for `C=C1C[C@H](C)C(=O)N[C@@H](C)C(=O)N(C)[C@H](Cc2c(Br)[nH]c3ccccc23)C(=O)N[C@@H](c2ccc(O)cc2)CC(=O)O[C@@H](C)C[C@@H](C)[C@H]1O`, “inactive”.
Turning to `COC1(C[C@@H]2C(=O)N[C@@H](c3ccc(O)cc3)CC(=O)O[C@@H](C)C[C@@H](C)/C=C(\C)C[C@H](C)C(=O)N[C@@H](C)C(=O)N2C)OC(=O)Nc2ccccc21` (stereo in doubt; 5), the outcome in [1] was inactive.
For `COC1(C[C@@H]2C(=O)N[C@@H](c3ccc(O)cc3)CC(=O)O[C@@H](C)C[C@@H](C)/C=C(\C)C[C@H](C)C(=O)N[C@@H](C)C(=O)N2C)OC(=O)Nc2ccccc21` (stereo in doubt; 5) [JASPLAKINOLIDEP], the GI50 turned out to be 350 nM in test [2] (Homo sapiens, HCT-116) and 4900 nM in test [3].
As for `COC1(C[C@@H]2C(=O)N[C@@H](c3ccc(O)cc3)CC(=O)O[C@@H](C)C[C@@H](C)/C=C(\C)C[C@H](C)C(=O)N[C@@H](C)C(=O)N2C)OC(=O)Nc2ccccc21` (stereo in doubt; 6), the outcome in test [1] was inactive.
Turning to `COC1(C[C@@H]2C(=O)N[C@@H](c3ccc(O)cc3)CC(=O)O[C@@H](C)C[C@@H](C)/C=C(\C)C[C@H](C)C(=O)N[C@@H](C)C(=O)N2C)OC(=O)Nc2ccccc21` (stereo in doubt; 6) [JASPLAKINOLIDEP], the GI50 in test [2] is 380 nM; in test [3], 2400 nM.
Turning to `C/C1=C\[C@H](C)C[C@H](C)OC(=O)C[C@H](c2ccc(O)cc2)NC(=O)[C@@H](Cc2c(Br)[nH]c3ccccc23)N(C)C(=O)[C@H](CO)NC(=O)[C@@H](C)C1` [JASPAMIDE E], the result in test [1] was inactive. The GI50 came out at 140 nM in test [4]; 140 nM in [2] (Homo sapiens, HCT-116); 970 nM in test [5]; 170 nM in test [6]; 78 nM in test [7]; 530 nM in test [8]. For the same compound, the GI50 in [9] was 180 nM; in test [3] (Homo sapiens, MCF7), 180 nM; in test [10], 22 nM.
Consider `C/C1=C\[C@H](C)C[C@H](C)OC(=O)C[C@H](c2ccc(O)cc2)NC(=O)[C@@H](Cc2c(Br)[nH]c3ccccc23)N(C)C(=O)[C@H](C)NC(=O)[C@@H](C)C1` [JASPAMIDE], for which, in [1], the result was Active. Moreover, the GI50 in test [4] came out at 150 nM; in [2] (Homo sapiens, HCT-116), 100 nM; in test [5], 690 nM; in test [6], 300 nM; in test [7], 56 nM; in test [8] it was 40 nM. Also, the GI50 in test [9] was determined as 20 nM; in [10] it was 31 nM.
On to `C=C1C[C@H](C)C(=O)N[C@@H](C)C(=O)N(C)[C@H](Cc2c(Br)[nH]c3ccccc23)C(=O)N[C@@H](c2ccc(O)cc2)CC(=O)O[C@@H](C)C[C@@H](C)C1=O` [JASPLAKINOLIDE B], for which, in [1], the result was inactive. Further, the 50% growth inhibitory concentration (GI50) was 140 nM in test [4]; under 1 nM in [2] (Homo sapiens, HCT-116); 6600 nM in [5]; 64 nM in test [6]; 53 nM in test [7]; 110 nM in [8]. The GI50 is 510 nM in test [9]; 130 nM in test [3] (Homo sapiens, MCF7); 1.9 nM in [10].
On to `C/C1=C\[C@H](C)C[C@H](C)OC(=O)C[C@H](c2ccc(O)cc2)NC(=O)[C@@H](C[C@]2(O)C(=O)Nc3ccccc32)N(C)C(=O)C(C)NC(=O)[C@@H](C)C1` (stereo partly specified) [JASPLAKINOLIDE S], for which, in test [1], the outcome was inactive. For the same compound, the GI50 worked out at 810 nM in [2] (Homo sapiens, HCT-116) and 2300 nM in test [3] (Homo sapiens, MCF7).
